# Screens as filed in PubChem.
# b-catenin transl: beta-catenin nuclear translocation modulation. HeLa beta-catenin nuclear translocation, immunofluorescence imaging. nuclear translocation activity, % at 5 µM. hit rate 0.3% among 190,000. AID 1665;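 active = nuclear translocation activity above 50% at 5 µM, with a well cell count of 50 or more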;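 also: per-cell ratio of nuclear to cytoplasmic median beta-catenin stain intensity; plate controls were DMSO negative control for no effect and GSK-3 inhibitor IX positive control for full effect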
#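 Signal – beta-catenin immunofluorescence imaging with DAPI · Test system – human HeLa cell line · Dosing – 5 µM primary single dose, 0.1% DMSO, 0.02–20 µM confirmation series · Measure – % activation, nuclear-to-cytoplasmic median beta-catenin signal ratio per cell · Incubation – 24 h compound exposure at 37°C, 5% CO2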
# BaF3 tox: counter-screen for JAK2V617F inhibitors: parental Ba/F3 viability inhibitors; inhibition, % at 5.6 µM; hit rate 1.1% among 220,000; CellTiter-Glo ATP luminescence;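 active = inhibition above a per-campaign cutoff, the mean inhibition of all tested compounds plus 3 SD, cut at about 27% in these data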;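 also: 0% = DMSO wells and 100% = JAK Inhibitor I control wells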
# Ba/F3 V617F tox: reduce viability of Ba/F3 cells dependent on JAK2V617F; hit rate 1.1% among 220,000; Ba/F3 EpoR-JAK2V617F viability, ATP luminescence; inhibition, % at 5.6 µM;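 active = inhibition above the campaign mean plus 3 SD over all tested compounds, cut at about 24% in these data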;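 also: cytokine-independent growth of Ba/F3 cells driven by EpoR plus mutant JAK2; 0% = DMSO-treated cells and 100% = JAK inhibitor I control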
# MT stabilizer: stabilizes microtubules in HeLa cells; HeLa tubulin immunostaining HCS, 24 h; share of cells brighter than vehicle mean+2SD; % tubulin-high responders, % at 10 µM; hit rate 0.83% among 200,000;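 active = plate Z-score above 3 for both tubulin-high and condensed-nucleus cell shares, with cell loss under 80%, at 10 µM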;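 also: anti alpha tubulin signal scored within the nucleus-defined area of each cell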
# APP transl inh: APP translation inhibition; SH-SY5Y APP 5'UTR-luciferase reporter, luminescence; hit rate 0.82% among 190,000; inhibition, % at 2 µM;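 active = inhibition above a set limit, derived from the sample mean plus 3 SD, cut at about 45% in these data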
# IEC-6 tox: counter-screen for KLF5 inhibitors: cytotoxicity in IEC-6 cells | hit rate 0.78% among 290,000 | IEC-6 cytotoxicity, luminescence viability | inhibition, % at 5 µM | AID 1825; in the data active = inhibition above about 22%;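 also: 0% = plate median of test compound wells and 100% = cytotoxic reference compound wells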
# Active calls of the source: *; · = no result given. Compounds with a hit are over-represented: about 2.2% of the library has one in this group of screens.
SMILES,b-catenin transl,BaF3 tox,Ba/F3 V617F tox,MT stabilizer,APP transl inh,IEC-6 tox
Cc1ccc(-c2cc(C(=O)NCCN3CCOCC3)c3ccccc3n2)o1,·,·,·,·,·,10.4
CC(=O)Nc1ccc(S(=O)(=O)N2c3ccccc3C(C)=CC2(C)C)cc1,81.2*,63.7*,64.1*,8.6*,89.0*,88.2*
Cc1ccc(NC(=O)N2CCCC2C(=O)NCCC2=CCCCC2)cc1 (centres undefined),-5.9,-1.4,-2.5,1.6,48.4*,0.4
Fc1ccc(-c2nc3ccccc3[nH]2)cc1,0.8,63.0*,2.5,1.5,-102.6,4.5
O=C(CSc1nnc2c(n1)[nH]c1ccccc12)NCc1ccccc1F,·,·,·,·,·,2.0
Cc1cccc(C)c1OCC(=O)NC1CC1,·,·,·,·,·,2.1
O=C1/C(=C\c2c(NCCOCCO)nc3ccccn3c2=O)SC(=S)N1Cc1ccco1,·,·,·,·,·,-9.4
O=C1NC(=Nc2ccc(O)cc2)S/C1=C\C=C\c1ccco1,13.3,60.5*,75.0*,·,·,-2.2
CCOC(=O)COc1ccc(S(=O)(=O)Nc2ccc3c(c2)OCCO3)cc1,·,3.1,-1.4,4.1,-20.9,6.3
Cc1ccc2[nH]c3c(N4CCc5ccccc5C4)ncnc3c2c1,-0.7,49.1*,44.1*,3.2,-9.9,16.6
CCc1nnc(NC(=O)CSc2nc3ccccc3o2)s1,-0.8,3.4,-0.9,2.4,46.9*,1.6
COc1ccc(/C=N/n2c(SC)nnc2-c2ccccc2)cc1C,2.4,8.0,6.6,27.3*,10.3,11.0
COc1cc(NC(=O)N2CCNC2=O)cc(C(=O)Nc2cccc(C(F)(F)F)c2)c1,54.8*,·,·,·,·,·
COc1ccc(C)cc1NS(=O)(=O)c1ccc(NC(=O)CN(c2cc([N+](=O)[O-])ccc2C)S(C)(=O)=O)cc1,-2.0,9.2,6.2,2.6,59.3*,7.3
Oc1c(/C=C/C=C/C=Nc2ccccc2)sc(=S)n1Cc1ccccc1,·,3.1,1.8,·,·,4.6
S=c1[nH]c(-c2ccccc2)cn1/N=C/c1cccc2ccccc12,3.6,4.6,5.5,17.9*,-17.3,-2.4
N#CCCN(NC1=NS(=O)(=O)c2ccccc21)C(=O)c1ccccc1Br,·,·,·,·,·,-4.7
Cc1ccc2nc(-c3ccccc3)cc(C(=O)N3CCc4ccccc4C3)c2c1,-1.8,0.1,-3.4,1.1,46.6*,2.3
O=c1c2cccnc2[nH]c(=S)n1CCCN1CCN(c2ccc(F)cc2)CC1,-1.3,2.6,-0.8,1.1,-1.2,14.7
COc1cccc(-c2csc(N3CCN(C(=S)Nc4ccc(Cl)cc4)CC3)n2)c1,1.1,38.5*,38.2*,3.4,2.4,6.1
CCOC(=O)C(Cc1ccccc1)C(=O)NCc1ccccc1 (centres undefined),·,·,·,·,·,1.0
Cc1ccc(CNc2ncnc3cc(Cl)ccc23)cc1,·,·,·,·,·,10.1
N=c1n(CCN2CCCC2)c2ccccc2n1CC(O)c1ccc(Cl)c(Cl)c1 (centres undefined),19.1,104.3*,102.1*,6.3,4.3,101.4*
CCOCCCNC(=O)N1CCOCC1,·,7.6,0.7,2.9,-11.5,-3.1
O=C(Nc1ccccc1Sc1ccccc1)C1CCCO1 (centres undefined),1.2,2.0,-1.6,4.0,48.7*,-1.7
SMILES,b-catenin transl,BaF3 tox,Ba/F3 V617F tox,MT stabilizer,APP transl inh,IEC-6 tox
O=C1[C@H]2[C@@H](c3ccc(F)cc3)N3C(=O)N(c4ccc(Br)cc4)C(=O)[C@@]3(Cc3ccccc3)[C@H]2C(=O)N1C1CCCCC1,·,·,·,·,·,5.7
O=C(COC(=O)/C=C/c1ccc(C(F)(F)F)cc1)NCc1ccco1,·,·,·,·,·,-1.2
CON(C)S(=O)(=O)c1cccc(C(=O)Oc2ccc(N(C)S(=O)(=O)c3ccccc3)cc2)c1,·,·,·,·,·,-1.3
CC1(c2ccc(Cl)cc2Cl)OCC(Cn2ccnc2)O1 (centres undefined),1.6,94.5*,0.2,36.1*,-13.5,2.3
CCCOc1ccccc1C1CC(=O)Nc2cc3c(cc21)OCCO3 (centres undefined),-1.1,77.5*,77.1*,13.4*,93.8*,81.3*
COc1ccc(CCN(C)C2CCCN(C(=O)CCC(F)(F)F)C2)cc1OC (centres undefined),·,·,·,·,·,-0.3
CC(C)Cc1nn2c(=O)cc(CSCC(=O)Nc3ccccc3F)nc2s1,·,·,·,·,·,2.2
CC(C)(C)c1ccc(/C=N/Nc2nncn2N)cc1,·,·,·,·,·,-6.4
O=C(Nc1oc2ccc(Cl)cc2c(=O)c1-c1ccc(F)cc1)c1ccco1,·,·,·,·,·,9.7
Cc1ccc(S(=O)(=O)N2CCC(NC(=O)c3ccccc3)CC2)cc1,-1.0,90.0*,-0.7,3.2,7.5,4.1
